Values joined by “and” are separate entries in the source; they are usually repeats but may differ in a detail not shown here. Equal entries are not always repeated. Active and inactive are the calls of the source.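 The calls were made as follows: active = compounds that push a bacterial single-strand DNA binding protein off labeled DNA, with IC50 up to 50 micromolar; inactive = the rest.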
Target: Single-stranded DNA-binding protein (Escherichia coli (strain K12)) (UniProt P0AGE0)
Assay: displacement of E. coli SSB from DNA, late-stage follow-up, selectivity assay for HCV NS3 helicase inhibitor project, biochemical, fluorescence polarization (AID 623966)
Conditions: E. coli SSB / Cy5-dT15 DNA
Procedure, shortened: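 System: E. coli SSB (ssDNA-binding protein), Cy5-labelled dT15 DNA; quantity: 20 nM E. coli SSB per well, final; dosing: compound dilution series in DMSO; signal: fluorescence polarization of Cy5 label; evaluation: percent displacement and IC50 from dose-response fits; benchmarks: no-enzyme wells and 200 nM dT20 competitor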

Chain of Single-stranded DNA-binding protein (Escherichia coli (strain K12)) (P0AGE0 whole entry, looked up): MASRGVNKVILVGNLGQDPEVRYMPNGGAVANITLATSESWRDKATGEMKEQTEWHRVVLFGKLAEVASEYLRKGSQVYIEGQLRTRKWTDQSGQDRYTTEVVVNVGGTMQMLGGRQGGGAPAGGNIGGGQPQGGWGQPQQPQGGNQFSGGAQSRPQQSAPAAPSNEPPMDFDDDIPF

IC50 | Structure (SMILES)
10 µM | COc1ccc(S(=O)(=O)Nc2ccc(-c3nc4ccc(-c5nc6ccc(C)c(S(=O)(=O)O)c6s5)cc4s3)cc2)cc1
22 µM and 28 µM | Cc1ccc2nc(-c3ccc4nc(-c5ccc(NC(=O)c6ccc7ccccc7c6)cc5)sc4c3)sc2c1S(=O)(=O)O
23 µM | Cc1ccc2nc(-c3ccc(NC(=O)c4ccc(NC(=O)c5ccc(C(F)(F)F)cc5)cc4)cc3)sc2c1S(=O)(=O)O
14 µM | Cc1ccc2nc(-c3ccc4nc(-c5ccc(NC(=O)c6cc(F)ccc6C(F)(F)F)cc5)sc4c3)sc2c1S(=O)(=O)O
15 µM | Cc1ccc2nc(-c3ccc4nc(-c5ccc(NC(=O)Nc6ccc(C(F)(F)F)cc6)cc5)sc4c3)sc2c1S(=O)(=O)O
13 µM | Cc1ccc2nc(-c3ccc4nc(-c5ccc(NC(=O)c6ccccc6C(F)(F)F)cc5)sc4c3)sc2c1S(=O)(=O)O
2 µM | COC(=O)c1ccc(C(=O)Nc2ccc(-c3nc4ccc(-c5nc6ccc(C)c(S(=O)(=O)O)c6s5)cc4s3)cc2)cc1
5 µM | Cc1ccc2nc(-c3ccc4nc(-c5ccc(NCc6ccccc6)cc5)sc4c3)sc2c1S(=O)(=O)O
4 µM | Cc1ccc2nc(-c3ccc4nc(-c5ccc(NC(=O)c6ccccc6)cc5)sc4c3)sc2c1S(=O)(=O)O
inactive | Cc1ccc2nc(-c3ccc4nc(-c5ccc(NC(=O)c6cccc(C(F)(F)F)c6F)cc5)sc4c3)sc2c1S(=O)(=O)O
> 100 µM (inactive) | Cc1ccc2nc(-c3ccc4nc(-c5ccc(NC(=O)c6cccc(C(F)(F)F)c6)cc5)sc4c3)sc2c1S(=O)(=O)O
10 µM | Cc1ccc2nc(-c3ccc4nc(-c5ccc(NC(=O)c6ccc(C(F)(F)F)c(F)c6)cc5)sc4c3)sc2c1S(=O)(=O)O
> 100 µM (inactive) | Cc1ccc2nc(-c3ccc4nc(-c5ccc(NC(=O)c6ccc(Cl)c(Cl)c6)cc5)sc4c3)sc2c1S(=O)(=O)O
11 µM | Cc1ccc2nc(-c3ccc4nc(-c5ccc(NC(=O)Nc6ccc(F)cc6)cc5)sc4c3)sc2c1S(=O)(=O)O
> 100 µM (inactive) | Cc1ccc2nc(-c3ccc4nc(-c5ccc(NC(=O)c6cccc(Cl)c6)cc5)sc4c3)sc2c1S(=O)(=O)O
inactive | Cc1ccc2nc(-c3ccc4nc(-c5ccc(NC(=O)c6ccc(CNC(=O)OCC7c8ccccc8-c8ccccc87)cc6)cc5)sc4c3)sc2c1S(=O)(=O)O
7 µM | Cc1ccc2nc(-c3ccc4nc(-c5ccc(NC(=S)Nc6ccccc6)cc5)sc4c3)sc2c1S(=O)(=O)O
5 µM | Cc1ccc(C(=O)Nc2ccc(-c3nc4ccc(-c5nc6ccc(C)c(S(=O)(=O)O)c6s5)cc4s3)cc2)cc1
> 100 µM (inactive) | Cc1ccc2nc(-c3ccc(NC(=O)c4ccc(NS(=O)(=O)c5ccccc5)cc4)cc3)sc2c1S(=O)(=O)O
14 µM | Cc1ccc2nc(-c3ccc4nc(-c5ccc(NC(=O)c6ccc(F)cc6)cc5)sc4c3)sc2c1S(=O)(=O)O
3 µM | Cc1ccc2nc(-c3ccc4nc(-c5ccc(NC(=O)c6ccc7nc(-c8ccc(N)cc8)sc7c6)cc5)sc4c3)sc2c1S(=O)(=O)O
5 µM | Cc1ccc2nc(-c3ccc4nc(-c5ccc(NC(=O)Nc6ccc(Cl)cc6)cc5)sc4c3)sc2c1S(=O)(=O)O
46 µM | Cc1ccc2nc(-c3ccc4nc(-c5ccc(NC(=O)c6ccc(Cl)cc6)cc5)sc4c3)sc2c1S(=O)(=O)O
10 µM | Cc1ccc(NC(=O)Nc2ccc(-c3nc4ccc(-c5nc6ccc(C)c(S(=O)(=O)O)c6s5)cc4s3)cc2)cc1
27 µM | Cc1ccc2nc(-c3ccc(NC(=O)c4ccc(NC(=O)OCC5c6ccccc6-c6ccccc65)cc4)cc3)sc2c1S(=O)(=O)O

IC50 | Structure (SMILES)
6 µM | Cc1ccc2nc(-c3ccc4nc(-c5ccc(NC(=O)Nc6ccccc6)cc5)sc4c3)sc2c1S(=O)(=O)O
> 100 µM (inactive) | Cc1ccc2nc(-c3ccc4nc(-c5ccc(NC(=O)c6cc(F)cc(C(F)(F)F)c6)cc5)sc4c3)sc2c1S(=O)(=O)O
17 µM | CC(=O)Nc1ccc(-c2nc3ccc(-c4nc5ccc(C)c(S(=O)(=O)O)c5s4)cc3s2)cc1
17 µM | Cc1ccc2nc(-c3ccc(NC(=O)c4ccc(NC(=O)c5ccc(N)cc5)cc4)cc3)sc2c1S(=O)(=O)O
13 µM | Cc1ccc2nc(-c3ccc4nc(-c5ccc(NC(=O)c6c(F)cccc6C(F)(F)F)cc5)sc4c3)sc2c1S(=O)(=O)O
36 µM | Cc1ccc2nc(-c3ccc4nc(-c5ccc(NC(=O)c6cc(C(F)(F)F)cc(C(F)(F)F)c6)cc5)sc4c3)sc2c1S(=O)(=O)O
27 µM | Cc1ccc2nc(-c3ccc4nc(-c5ccc(NC(=O)c6ccc(Br)cc6)cc5)sc4c3)sc2c1S(=O)(=O)O
2 µM | COc1ccc(C(=O)Nc2ccc(-c3nc4ccc(-c5nc6ccc(C)c(S(=O)(=O)O)c6s5)cc4s3)cc2)cc1
20 µM | Cc1ccc2nc(-c3ccc(NC(=O)c4ccc(NC(=O)Nc5ccccc5)cc4)cc3)sc2c1S(=O)(=O)O
> 100 µM (inactive) | Cc1ccc2nc(-c3ccc4nc(-c5ccc(NC(=O)c6ccc(NC(=O)OCC7c8ccccc8-c8ccccc87)cc6)cc5)sc4c3)sc2c1S(=O)(=O)O
3 µM | Cc1ccc2nc(-c3ccc4nc(-c5ccc(NC(=O)c6ccc(N)cc6)cc5)sc4c3)sc2c1S(=O)(=O)O
9 µM | Cc1ccc2nc(-c3ccc4nc(-c5ccc(NC(=O)c6cccc7ccccc67)cc5)sc4c3)sc2c1S(=O)(=O)O
inactive | Cc1ccc2nc(-c3ccc4nc(-c5ccc(NC(=O)c6ccncc6)cc5)sc4c3)sc2c1S(=O)(=O)O
> 100 µM (inactive) | Cc1ccc2nc(-c3ccc4nc(-c5ccc(NC(=O)c6cccnc6)cc5)sc4c3)sc2c1S(=O)(=O)O
4 µM | Cc1ccc2nc(-c3ccc4nc(-c5ccc(NC(=O)c6ccc(C(F)(F)F)cc6)cc5)sc4c3)sc2c1S(=O)(=O)O
4 µM | Cc1ccc2nc(-c3ccc4nc(-c5ccc(NC(=O)c6ccc(N(C)C)cc6)cc5)sc4c3)sc2c1S(=O)(=O)O
5 µM | Cc1ccc2nc(-c3ccc4nc(-c5ccc(NC(=O)c6ccc7nc(-c8ccc(NC(=O)OCC9c%10ccccc%10-c%10ccccc%109)cc8)sc7c6)cc5)sc4c3)sc2c1S(=O)(=O)O
4 µM | COc1ccc(NC(=O)Nc2ccc(-c3nc4ccc(-c5nc6ccc(C)c(S(=O)(=O)O)c6s5)cc4s3)cc2)cc1
7 µM | Cc1ccc2nc(-c3ccc(NC(=O)c4ccc(NC(=O)c5ccc(NC(=O)OCC6c7ccccc7-c7ccccc76)cc5)cc4)cc3)sc2c1S(=O)(=O)O
9 µM | Cc1ccc2nc(-c3ccc4nc(-c5ccc(N(C)C(=O)c6ccc7ccccc7c6)cc5)sc4c3)sc2c1S(=O)(=O)O
12 µM | Cc1ccc2nc(-c3ccc4nc(-c5ccc(NC(=O)c6cc(C(F)(F)F)ccc6F)cc5)sc4c3)sc2c1S(=O)(=O)O
32 µM | Cc1ccc2nc(-c3ccc4nc(-c5ccc(NC(=O)c6ccc(C(C)(C)C)cc6)cc5)sc4c3)sc2c1S(=O)(=O)O
inactive | Cc1ccc2nc(-c3ccc(NC(=O)c4ccc(NC(=O)c5ccccc5)cc4)cc3)sc2c1S(=O)(=O)O
23 µM | Cc1ccc2nc(-c3ccc(NC(=O)c4ccc(NC(=S)Nc5ccccc5)cc4)cc3)sc2c1S(=O)(=O)O
